# Screens: PubChem BioAssay, several laboratories
# STAT3 activator: activators of IL-6 induced STAT3 signaling; U3A cells, IL-6 STAT3-luciferase reporter, luminescence; 100% = signal with IL-6 EC80 alone; activation (% of control), % at 5.6 µM; 190,000 compounds, 0.91% hits; AID 871;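 active means activation above the screen-wide mean of compound activation plus 3 SD, cut at about 130% in these data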;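 further: 0% = background luminescence of wells with medium and substrate only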
#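 Test system: Human STAT1-deficient U3A cells with stable STAT3-luciferase reporter | Also added: Interleukin-6, 33 ng/mL | Timing: Compound pre-incubation 1 h before IL-6, then 6 h stimulation at 37 °C | Technique: Luciferase reporter luminescence | Read-out: Percent of IL-6-only median luminescence | Benchmarks: IL-6-only wells as 100% reference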
# STAT3 blocker: inhibitors of IL-6 induced STAT3 signaling | U3A cells, IL-6 STAT3-luciferase reporter, luminescence; host cell line lacks STAT1 | inhibition, % at 5.5 µM | 190,000 compounds, 0.89% hits;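 active means inhibition above the mean inhibition across all screened compounds plus 3 SD, cut at about 44% in these data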;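 further: 0% = DMSO only wells and 100% = 100 µM nifuroxazide control wells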
# STAT1 blocker: reduces IFN-gamma driven STAT1 reporter signal | 200,000 compounds, 0.35% hits | inhibition, % at 5.5 µM | NIH 3T3 STAT1-luciferase reporter, luminescence;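 active means inhibition above a set limit, the mean inhibition across all tested compounds plus 3 SD, cut at about 34% in these data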;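 further: 0% = IFN-gamma with DMSO and 100% = IFN-gamma with 300 µM nifuroxazide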
# STAT1 act: activators of IFN-gamma induced STAT1 signaling | NIH 3T3 STAT1-luciferase reporter, luminescence; 100% = IFN-gamma alone, no compound | activation (% of control), % at 5.5 µM | 200,000 compounds, 2.6% hits | AID 932;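 active means activation above the screen-wide mean activation plus 3 SD, cut at about 130% in these data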;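 further: raw ratio to IFN-gamma control signal so 100% means no change and 0% no light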
# APP 5'UTR act: APP 5'UTR luciferase reporter activation; 190,000 compounds, 1% hits; activation, % at 2 µM; SH-SY5Y APP 5'UTR luciferase reporter, luminescence; zero percent = DMSO vehicle wells;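 active means activation above a set limit, based on mean plus 3 SD of controls, cut at about 140% in these data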
# NF-kB neuron act: compounds increasing NF-kB expression in human neuronal cells; NF-kB reporter expression; active compounds read high; fold change at 12.5 µM; 190,000 compounds, 1.6% hits; AID 1239; in the data active means fold change above about 3.3
# * marks the source's active call; other numbers are inactive results; . = no result given. Hits are enriched below; roughly 4.9% of the tested compounds scored in any of these assays.
SMILES,STAT3 activator,STAT3 blocker,STAT1 blocker,STAT1 act,APP 5'UTR act,NF-kB neuron act
CCOC(=O)N1CCC(NC(=O)c2cc3c(-c4cccc(OC)c4)nn(C)c3s2)CC1,95,12,-9,108,20,0.88
CN(C(=O)c1ccc(COc2ccccc2Br)o1)c1ccccc1,106,3,7,94,17,1.1
Cc1ccc(C(=O)Oc2cccc(-n3cnnn3)c2)cc1,110,-10,-40,135*,118,2.3
O=C(CNC(=S)N(Cc1ccccc1)Cc1ccccc1F)NCCc1ccc(Cl)cc1,112,-13,-6,104,-11,1.1
CC(=O)Nc1cccc(C(=O)OCC(=O)c2ccccc2Cl)c1,96,10,-30,128,29,2.2
Cc1nn(-c2ccccc2)c(N)c1C(O)(CSc1nccn1C)C(F)(F)F (configuration not stated),110,-14,-5,105,.,0.99
CCOC(=O)N1CCN(CC(=O)Nc2ccc(Oc3ccccc3)cc2)CC1,98,4,0,100,-6,0.94
CCC(C)(C)n1nnnc1C(c1cc(OC)ccc1OC)N1CCN(Cc2ccccc2)CC1 (configuration not stated),108,-8,-1,100,7,0.8
COc1ccc(N(C(C)C(=O)Nc2cccnc2)S(C)(=O)=O)cc1 (configuration not stated),95,10,-35,130*,-5,1
O=C1Nc2ccc(Br)cc2C1(O)Cc1ccccn1 (configuration not stated),104,-1,4,96,18,1.1
NC(=O)c1ccsc1NC(=O)c1cccs1,93,14,-26,124,15,.
CCn1c([N+](=O)[O-])nc2c1c(=O)[nH]c(=O)n2C,97,3,18,83,-1,4.8*
CCNC(=S)N/N=C/c1cc(C)n(-c2ccc(Cl)cc2)c1C,106,1,-50,144*,20,1
Cc1cccc(N=Nc2c(C)[nH]n(C(N)=S)c2=O)c1C,108,-3,-33,131*,47,2
COc1ccc(-c2nc3c4ccccc4ccn3c2C=O)cc1,114,-14,5,96,14,1.2
Fc1ccccc1CSc1nnc(-c2cccs2)o1,106,-5,-52,146*,119,4.1*
O=C(Nc1nccs1)c1ccc(-c2cccc([N+](=O)[O-])c2)o1,92,15,-50,143*,59,1.4
COCCCNC(=S)NC1CCCCC1,99,4,1,99,-13,0.99
Cc1nnc(NC(=O)c2cccc(S(=O)(=O)N3CCc4ccccc43)c2)s1,89,12,8,93,11,1.1
COc1cc(N/C=C(\C(C)=O)c2ccccc2)cc(OC)c1,104,1,2,98,-25,1.2
Cc1nc2ccc(NC(=O)c3sccc3C)cc2s1,82,25,-47,143*,163*,4.7*
O=C(COC(=O)c1cc[n+]([O-])cc1)Nc1ccc([N+](=O)[O-])cc1Cl,103,-2,-9,106,27,0.96
Cc1cc(OCC(O)CNC(C)(C)C)ccc1Cl (configuration not stated),101,0,0,101,-12,1.4
Cc1nc(C(C)NC(=O)CCc2nnc(-c3ccsc3)o2)cs1 (configuration not stated),104,0,-7,104,8,1.2
O=[N+]([O-])c1ccc(CSc2nc3ccccc3o2)cc1,99,9,-36,132*,177*,5*
CS(=O)(=O)N1N=C(c2ccco2)CC1c1ccc(Cl)cc1Cl (configuration not stated),97,9,-4,102,1,0.86
CCC(=O)NC(=S)Nc1ccc2oc(-c3ccc(OC)cc3)nc2c1,98,10,-29,125,137*,1.8
CCc1cc2cc(C)ccc2nc1SCC(=O)Nc1cc(C)on1,97,5,-2,103,6,3.3*
O=C(COc1ccccc1)NC1=NCCS1,108,-11,-24,122,-6,1.2
Oc1ccccc1-c1csc(-c2ccccc2)n1,170*,-77,-38,131*,116,1.2
